RAM network inh: inhibitors of the yeast RAM network; S. cerevisiae dse1pr::URA3 reporter, 5-FOA growth OD615, 2 d; analog-sensitive cbk1-as2 kinase mutant strain; inhibition, % at 50 µM; 190,000 compounds, 1.8% hits;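 active = inhibition above a set limit, 3 SD over mean compound inhibition, cut at about 8.4% in these data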;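 also: 0% = DMSO-only wells with no growth and 100% = 10 µM 1-NA-PP1 full growth; inhibition rescues growth on 5-FOA so higher OD means more RAM inhibition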
WT yeast gro inh: growth inhibition of WT yeast, mitochondrial fusion screen. mitochondrial fusion phenotypic screen, WT strain. inhibition, % at 10 µM. 190,000 compounds, 2.1% hits; in the data active = inhibition above about 58%; tested in S. cerevisiae
NPY Y1 blocker: NPY-Y1 (human) receptor antagonism; P25929; HEK293-CNG Y1 cells, membrane potential fluorescence; NPY at EC95, then isoproterenol; inhibition, % at 3.6 µM; 200,000 compounds, 1% hits;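 active = inhibition above the campaign mean inhibition of all tested compounds plus 3 SD, cut at about 20% in these data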;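 also: 0% = DMSO wells given NPY plus isoproterenol and 100% = isoproterenol alone without NPY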
Target sequence (P25929 whole entry, looked up): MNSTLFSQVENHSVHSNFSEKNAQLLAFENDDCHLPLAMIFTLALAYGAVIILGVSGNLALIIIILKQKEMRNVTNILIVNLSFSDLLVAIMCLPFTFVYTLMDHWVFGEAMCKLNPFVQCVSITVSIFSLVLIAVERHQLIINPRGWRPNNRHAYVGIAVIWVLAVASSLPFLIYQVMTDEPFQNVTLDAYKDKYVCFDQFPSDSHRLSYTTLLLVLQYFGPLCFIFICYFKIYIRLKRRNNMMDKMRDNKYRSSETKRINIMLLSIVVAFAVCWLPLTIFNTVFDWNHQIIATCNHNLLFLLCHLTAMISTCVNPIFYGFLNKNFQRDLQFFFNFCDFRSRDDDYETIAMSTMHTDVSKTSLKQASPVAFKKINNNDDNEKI
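Material: HEK293 cells co-expressing NPY Y1 receptor and cyclic-nucleotide gated channel. Timing: compound incubation 1 h at room temperature, readout 45 min post-stimulation. Signal: fluorescence, membrane potential probe.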
NPY-Y2 antag: NPY-Y2 (human) receptor antagonism | 140,000 compounds, 0.99% hits | NPY-Y2 expressing cells, antagonist mode | AID 793 | inhibition, % at 2.7 µM; in the data active = inhibition above about 17%;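 also: 0% = vehicle with agonist challenge and 100% = reference antagonist with challenge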
Target sequence (P49146 whole entry, looked up): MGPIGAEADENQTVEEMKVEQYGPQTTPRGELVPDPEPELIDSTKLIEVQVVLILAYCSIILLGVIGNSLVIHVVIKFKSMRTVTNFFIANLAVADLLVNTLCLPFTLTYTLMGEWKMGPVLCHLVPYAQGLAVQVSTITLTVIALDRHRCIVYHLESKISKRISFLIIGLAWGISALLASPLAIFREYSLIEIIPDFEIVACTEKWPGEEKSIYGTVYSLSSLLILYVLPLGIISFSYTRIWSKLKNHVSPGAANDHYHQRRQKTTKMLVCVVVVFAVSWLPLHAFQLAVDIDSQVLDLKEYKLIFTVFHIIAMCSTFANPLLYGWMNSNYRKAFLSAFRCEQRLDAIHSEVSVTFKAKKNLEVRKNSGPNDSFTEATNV
NPY1 pot ag: human NPY-Y1 potentiation or agonism, primary screen; P25929; NPY-Y1 expressing cells, potentiator/agonist activation; activation, % at 3.6 µM; 220,000 compounds, 0.37% hits; in the data active = activation above about 33%, passing the limit was not always enough;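 also: cells stimulated with NPY at EC10 then isoproterenol at EC100; 0% = low agonist plus stimulus and 100% = saturating agonist plus stimulus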
NPY-Y2 PAM-ag: potentiates or activates human NPY-Y2 receptor; activation, % at 3.6 µM; cells expressing NPY-Y2, potentiator/agonist read-out; P49146; 220,000 compounds, 0.45% hits; in the data active = activation above about 27%;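 also: cells stimulated with NPY near EC25 plus isoproterenol at EC100; 0% = vehicle plus submaximal agonist and 100% = vehicle plus saturating agonist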
NPY-Y2 pot conf: confirmation of human NPY-Y2 receptor potentiators or agonists; shares compounds with NPY-Y2 PAM-ag; cell-based NPY-Y2 potentiator/agonist assay; activation, % at 3.6 µM; 450 compounds, 20% hits; in the data active = activation above about 33%
NPY-Y1 potentiator: counter-screen for NPY-Y2 potentiators or agonists: NPY-Y1 potentiators or agonists; shares compounds with NPY-Y2 PAM-ag; Y1 HEK293-CNG cells, membrane potential fluorescence; activation, % at 3.6 µM; 450 compounds, 20% hits; AID 1651; in the data active = activation above about 45%;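 also: cells stimulated with submaximal NPY then isoproterenol with phosphodiesterase inhibitor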
NPY-Y1 agonist 2: counter-screen for NPY-Y2 potentiators: agonists of human NPY-Y1; AID 1702; 450 compounds, 37% hits; HEK293 Y1-CNGC, membrane potential fluorescence, agonism; activation, % at 3.6 µM; shares compounds with NPY-Y2 PAM-ag;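 active = activation above the mean of DMSO-only control wells plus 3 SD, cut at about 18% in these data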;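 also: cells stimulated with 1 µM isoproterenol plus the PDE inhibitor Ro 20-1724; 0% = isoproterenol with DMSO and no NPY and 100% = 40 nM NPY; Y1 agonists lower the membrane potential dye signal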
CNGC inhibitor: counter-screen for NPY-Y2 potentiators: inhibitors of CNG channel activity. AID 1703. inhibition, % at 3.6 µM. HEK293-CNG parental, isoproterenol cAMP, membrane potential fluorescence. 450 compounds, 32% hits. shares compounds with NPY-Y2 PAM-ag;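 active = inhibition above the control-well mean plus 3 SD of those wells, cut at about 22% in these data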;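 also: 0% = DMSO with isoproterenol and 100% = DMSO without isoproterenol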
NPY-Y2 ag 2: NPY-Y2 agonism, counter-screen for Y2 potentiators; activation, % at 3.6 µM; 450 compounds, 56% hits; HEK293 Y2/CNGC cells, membrane potential fluorescence, agonist mode; shares compounds with NPY-Y2 PAM-ag;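 active = activation above the mean of solvent-only control wells plus 3 SD, cut at about 10% in these data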;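 also: cells stimulated by isoproterenol with no NPY added so direct agonism is tested; 0% = DMSO with isoproterenol alone and 100% = NPY at EC100 plus isoproterenol; agonism lowers probe fluorescence through less cAMP and CNG channel opening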
An asterisk follows results filed as active. Shown are actives, neighbours in structure and some others; about 4.9% of the full set was active somewhere.

Screening CCN(CC)CC(O)Cn1c2ccccc2c2ccccc21 (configuration not stated) returned RAM network inh 1, WT yeast gro inh -2, NPY Y1 blocker -4, NPY-Y2 antag 5, NPY1 pot ag 43, NPY-Y2 PAM-ag 38*, NPY-Y2 pot conf 38*, NPY-Y1 potentiator 32, NPY-Y1 agonist 2 29*, CNGC inhibitor -2 and NPY-Y2 ag 2 41*.
`Fc1ccc(-n2cc(-c3ccccc3)c3c(NN4CCOCC4)ncnc32)cc1` gave RAM network inh 1, WT yeast gro inh 1, NPY Y1 blocker 2, NPY-Y2 antag 4, NPY1 pot ag 11 and NPY-Y2 PAM-ag -1.
`O=[N+]([O-])c1cc([N+](=O)[O-])c2c(=Nc3ccccc3)n(-c3ccccc3)n(O)c2c1` gave RAM network inh 3, WT yeast gro inh 47, NPY Y1 blocker -1, NPY1 pot ag 28, NPY-Y2 PAM-ag 46*, NPY-Y2 pot conf 47*, NPY-Y1 potentiator 52*, NPY-Y1 agonist 2 47*, CNGC inhibitor 34* and NPY-Y2 ag 2 65*.
For CCc1cc2c(C)cc(=O)oc2cc1Oc1ncccc1[N+](=O)[O-] the results were RAM network inh 4, WT yeast gro inh 4, NPY Y1 blocker -2, NPY1 pot ag -11 and NPY-Y2 PAM-ag -14.
`Cc1nn(Cc2ccccc2Cl)c(C)c1C(=O)N1CCN(c2ccccc2)CC1` gave RAM network inh 0, WT yeast gro inh 9, NPY Y1 blocker 12, NPY-Y2 antag 6, NPY1 pot ag 7, NPY-Y2 PAM-ag 116*, NPY-Y2 pot conf 1, NPY-Y1 potentiator -3, NPY-Y1 agonist 2 -3, CNGC inhibitor -5 and NPY-Y2 ag 2 6.
Cc1nn(-c2ccccc2)nc1C(=O)c1c(C)[nH]n(-c2ccccc2)c1=O was read as NPY1 pot ag -22, NPY-Y2 PAM-ag 65*, NPY-Y2 pot conf -20, NPY-Y1 potentiator -13, NPY-Y1 agonist 2 -6, CNGC inhibitor -13 and NPY-Y2 ag 2 -5.
`COC(=O)C(C#N)c1nc2ccccc2nc1N1CCCC1` (configuration not stated) gave RAM network inh 3, WT yeast gro inh 14, NPY Y1 blocker 5, NPY-Y2 antag 1, NPY1 pot ag 12 and NPY-Y2 PAM-ag 10.
Screening CCC(C)(C)NC(=O)C(c1cccn1C)N(Cc1ccccc1)C(=O)Cn1nnc2ccccc21 (configuration not stated) returned RAM network inh 4, WT yeast gro inh 4, NPY Y1 blocker 14, NPY-Y2 antag 12, NPY1 pot ag -77, NPY-Y2 PAM-ag 61*, NPY-Y2 pot conf -129, NPY-Y1 potentiator -200, NPY-Y1 agonist 2 -131, CNGC inhibitor -127 and NPY-Y2 ag 2 -103.
For Cc1ccc(C(=O)N2CC3(C)CN(C(=O)c4ccc(C)cc4)CC(C)(C2)C3=O)cc1 the results were RAM network inh -1, WT yeast gro inh -16, NPY Y1 blocker 2, NPY-Y2 antag 0, NPY1 pot ag 14, NPY-Y2 PAM-ag 30*, NPY-Y2 pot conf -2, NPY-Y1 potentiator 0, NPY-Y1 agonist 2 0, CNGC inhibitor -3 and NPY-Y2 ag 2 -6.
Screening Cc1cc2c(=O)oc(-c3ccccc3Br)nc2s1 returned NPY1 pot ag 8 and NPY-Y2 PAM-ag -14.
CCN1C(=O)C2(C(C#N)=C(N)Oc3n[nH]c(-c4ccc(Cl)cc4)c32)c2ccccc21 (configuration not stated) was read as RAM network inh 2, WT yeast gro inh 14, NPY Y1 blocker -7, NPY-Y2 antag 5, NPY1 pot ag 31, NPY-Y2 PAM-ag 39*, NPY-Y2 pot conf 44*, NPY-Y1 potentiator 58*, NPY-Y1 agonist 2 51*, CNGC inhibitor 24* and NPY-Y2 ag 2 36*.
Cc1ccc(S(=O)(=O)N2CCOCC(=O)NCCOCCNC(=O)COCC2)cc1 was read as RAM network inh 1, WT yeast gro inh -3, NPY Y1 blocker -4, NPY-Y2 antag 1, NPY1 pot ag -5 and NPY-Y2 PAM-ag 16.
`COC(=O)c1nn(-c2ccccc2)nc1-c1nn(-c2ccccc2)nc1C(=O)OC` gave RAM network inh 0, WT yeast gro inh 13, NPY Y1 blocker 3, NPY-Y2 antag 4, NPY1 pot ag -8 and NPY-Y2 PAM-ag -8.
COc1ccc(-n2nnnc2SCC(=O)N2CCOCC2)cc1 was read as RAM network inh 1, WT yeast gro inh 8, NPY Y1 blocker -6, NPY-Y2 antag 0, NPY1 pot ag 2 and NPY-Y2 PAM-ag 2.
O=C(C1=C[C@H](c2ccc(Br)cc2)C[C@H](OCCCCO)O1)N1CCOCC1 was read as RAM network inh 3, WT yeast gro inh 0, NPY Y1 blocker -6, NPY1 pot ag 3 and NPY-Y2 PAM-ag -1.
C[C@@H](C(=O)O)[C@H]1C[C@]1(C)[C@H](NC(=O)OCc1ccccc1)c1ccccc1 was read as RAM network inh -1, WT yeast gro inh 6, NPY Y1 blocker -3, NPY-Y2 antag -2, NPY1 pot ag 0 and NPY-Y2 PAM-ag -3.
O=C(O)CCC(=O)NNC(=O)COc1ccc(Cl)cc1Cl was read as RAM network inh 2, WT yeast gro inh -18, NPY Y1 blocker -4, NPY1 pot ag 8 and NPY-Y2 PAM-ag -2.
COc1ccc(N2C(=O)CC(SCCc3nc4ccccc4[nH]3)C2=O)cc1 (configuration not stated) was read as RAM network inh -1, WT yeast gro inh 1, NPY Y1 blocker 4, NPY-Y2 antag -1, NPY1 pot ag -1 and NPY-Y2 PAM-ag 4.
Screening COc1ccc(NS(=O)(=O)c2cnc[nH]2)cc1 returned RAM network inh 2, WT yeast gro inh -14, NPY Y1 blocker 0, NPY1 pot ag -3, NPY-Y2 PAM-ag 30*, NPY-Y2 pot conf 4, NPY-Y1 potentiator 11, NPY-Y1 agonist 2 -4, CNGC inhibitor 2 and NPY-Y2 ag 2 8.
For c1ccc(CSc2nc3ncncc3[nH]2)cc1 the results were NPY1 pot ag -8, NPY-Y2 PAM-ag 48*, NPY-Y2 pot conf 2, NPY-Y1 potentiator -4, NPY-Y1 agonist 2 -1, CNGC inhibitor 7 and NPY-Y2 ag 2 19*.
`Cc1ccc(Nc2nc(-c3ccncc3)cs2)cc1` gave RAM network inh 2, WT yeast gro inh 11, NPY Y1 blocker -15, NPY1 pot ag 31, NPY-Y2 PAM-ag 36*, NPY-Y2 pot conf 35*, NPY-Y1 potentiator 48*, NPY-Y1 agonist 2 60*, CNGC inhibitor 49* and NPY-Y2 ag 2 46*.

Screening data as filed in PubChem BioAssay.
